# Shown are actives, neighbours in structure and some others; about 3.9% of the full set was active somewhere.
# CRFBP-R2 agonist: agonists of CRF-BP/CRF-R2 complex, primary screen, cell-based, HEK293, calcium dye fluorescence, uHTS | CRF-binding protein / CRF receptor 2 complex (human) | calcium dye fluorescence (FLIPR); percent of saturating CRF peptide response | activation, % at 13.2 µM | 350,000 compounds, 0.46% hits;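 active = activation of at least 50%, plus an integration ratio under a set limit after plate pattern correction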
# ANO1 activ: TMEM16A chloride channel activators or potentiators, primary screen, cell-based, HTS | HEK293 TMEM16A/YFP-H148Q/I152L, iodide quench fluorescence; stronger effect = lower value | 340,000 compounds, 0.3% hits | Anoctamin-1 (Mus musculus), Q8BHY3 | B-score at 10 µM | AID 623877, 2012;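 active = fluorescence-ratio B-score plate-corrected deviation score at least 3 library SD below zero, with starting fluorescence score within 5 deviations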;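 also: channel opened by trigger with iodide after compound preincubation; score built on the fluorescence ratio of max minus min over baseline; more negative score means more quench and so TMEM16A activation or potentiation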
# Target sequence (Q8BHY3 whole entry, looked up): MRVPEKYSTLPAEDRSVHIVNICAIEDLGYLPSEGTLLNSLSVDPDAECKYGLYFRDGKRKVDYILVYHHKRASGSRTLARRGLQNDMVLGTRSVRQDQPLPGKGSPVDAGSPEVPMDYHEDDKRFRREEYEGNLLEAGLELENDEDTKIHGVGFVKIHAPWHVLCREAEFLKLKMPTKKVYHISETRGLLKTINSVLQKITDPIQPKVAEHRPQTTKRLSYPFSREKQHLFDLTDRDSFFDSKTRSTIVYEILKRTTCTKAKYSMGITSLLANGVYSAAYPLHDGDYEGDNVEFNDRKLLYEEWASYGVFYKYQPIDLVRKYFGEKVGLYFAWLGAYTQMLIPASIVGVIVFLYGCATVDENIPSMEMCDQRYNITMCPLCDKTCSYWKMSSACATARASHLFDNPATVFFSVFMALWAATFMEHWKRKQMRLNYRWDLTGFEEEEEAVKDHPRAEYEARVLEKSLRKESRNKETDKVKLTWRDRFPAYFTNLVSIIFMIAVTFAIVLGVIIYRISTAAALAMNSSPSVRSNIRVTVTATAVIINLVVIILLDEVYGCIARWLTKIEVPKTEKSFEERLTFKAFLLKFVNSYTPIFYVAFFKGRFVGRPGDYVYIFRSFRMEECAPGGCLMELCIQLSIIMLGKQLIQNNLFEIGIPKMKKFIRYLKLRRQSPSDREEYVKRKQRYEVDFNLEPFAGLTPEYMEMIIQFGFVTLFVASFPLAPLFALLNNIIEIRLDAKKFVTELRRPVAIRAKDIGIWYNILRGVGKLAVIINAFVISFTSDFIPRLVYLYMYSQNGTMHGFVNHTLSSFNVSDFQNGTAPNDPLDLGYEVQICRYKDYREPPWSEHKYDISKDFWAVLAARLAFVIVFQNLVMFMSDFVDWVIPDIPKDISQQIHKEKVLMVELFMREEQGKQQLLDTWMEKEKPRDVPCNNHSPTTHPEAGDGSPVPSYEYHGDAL
# TMEM16A inh: TMEM16A chloride channel inhibitors, primary screen, cell-based, HTS; HEK293 TMEM16A/YFP iodide influx fluorescence, ionomycin; 310,000 compounds, 1.2% hits; Anoctamin-1 (Mus musculus), Q8BHY3; normalized B-score (activity score, 25-100; higher = stronger inhibition) at 10 µM;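 active = ratio plate-corrected score three or more library SD toward inhibition, starting fluorescence score within five deviations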;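 also: score derived from kinetic fluorescence span divided by baseline fluorescence per well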
# TAAR1 antagonist: human TAAR1 antagonists, primary screen, Fluo-8 calcium fluorescence, CHO RD-HGA16 cells. Trace amine-associated receptor 1 (Homo sapiens), Q96RJ0. antagonist. inhibition, % at 3 µM. 360,000 compounds, 1.5% hits;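 active = inhibition above a per-plate cutoff, the mean inhibition of test compounds on that plate plus 3 SD, cut at about 49% in these data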
#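 test system = CHO RD-HGA16 cells bearing hTAAR1 | replication = singlicate | controls = DMSO-only wells and EC80 β-PEA-stimulated wells | reagent = EC80 β-phenethylamine stimulus | read-out basis = percent inhibition of PEA-evoked calcium signal, max/basal emission ratio | schedule = seeding 17-24 h prior, 75-min 37 °C, 30-min RT dye loading | signal = kinetic Fluo-8 calcium fluorescence measurement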
# TAAR1 agonist: human TAAR1 agonists, primary screen, Fluo-8 calcium fluorescence, CHO RD-HGA16 cells; 360,000 compounds, 0.99% hits; activation, % at 3 µM; Trace amine-associated receptor 1 (Homo sapiens), Q96RJ0; vehicle wells 0%, saturating PEA agonist 100%;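 active = activation above the mean activation of all test compounds in the run plus 3 SD, cut at about 38% in these data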
#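 Test system: RD-HGA16 (CHO) cells co-expressing Gα16 and hTAAR1 | Doses: Single dose, 3 µM | Schedule: 17-24 h seeding, 75 min 37 °C dye, 30 min RT | Evaluation: % activation from peak over basal fluorescence ratio, DMSO-to-PEA scaled | Technique: Kinetic Fluo-8 calcium fluorescence | Benchmarks: Low control DMSO, high control PEA (EC100)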
# CRFR2-BP antag: antagonists of CRF-BP/CRF-R2 complex, primary screen, cell-based, HEK293, calcium dye fluorescence, uHTS; CRF-induced calcium fluorescence; 350,000 compounds, 0.59% hits; AID 588475, 2011; inhibition, % at 11.8 µM;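 active = inhibition of the ligand-induced calcium signal above about 50% at the single tested concentration, limit read from the data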
# Hits are given with their value; – = inactive; · = no result given.
SMILES,CRFBP-R2 agonist,ANO1 activ,TMEM16A inh,TAAR1 antagonist,TAAR1 agonist,CRFR2-BP antag
COCC1CCCCN1C(=O)c1cc(COc2ccc3ncccc3c2)on1 (configuration not stated),–,–,–,–,–,–
Cc1ccc(C(=O)OCC(=O)c2cc(C)n(CC3CCCO3)c2C)cc1 (configuration not stated),–,–,–,–,–,79.2
CC(=O)c1ccc(S(=O)(=O)Nc2ccc(C(=O)N(C)CC(=O)Nc3cccc(C)c3C)cc2)cc1,–,–,·,–,–,–
O=C(CSc1ncn[nH]1)Nc1cc(S(=O)(=O)N2CCCC2)ccc1Cl,–,–,–,–,–,50
CCc1cc(OCCCCNCc2ccccc2)ccc1Cl,–,–,–,–,41.5,–
C#CCOCCOCCOCCNc1nc(N2CCN(C(=O)[C@H](CCC(=O)O)n3cc([C@@H](N)CO)nn3)CC2)nc(N2CCN(C(=O)[C@H](CCC(=O)O)n3cc([C@@H](N)CCSC)nn3)CC2)n1,–,·,·,–,–,–
Oc1ccc(CNCC2COc3ccccc3O2)cc1 (configuration not stated),–,–,–,–,38,–
CCOC(=O)C1=C(COC(=O)COc2ccc(C(=O)CC)cc2)NC(=O)NC1C (configuration not stated),–,–,100,–,–,–
O=C(O)c1ccccc1SC1CC(=O)N(c2ccc3c(c2)OCO3)C1=O (configuration not stated),–,–,–,–,–,–
CC(C)(CNC(=O)c1cc(Cl)c(O)c(Cl)c1)N1CCCCC1,–,–,–,–,–,55
COc1ccc(CCNc2ncnc3c2oc2ccccc23)cc1OC,–,–,100,60.7,–,–
Cc1ccccc1OCCn1c(=O)oc2ccccc21,–,–,–,–,–,–
S=C(NCCCc1ccccc1)Nc1ccccc1,–,–,–,–,–,–
CCOc1cc(/C=C2\CCC/C(=C\c3cc(Cl)c(O)c(OCC)c3)C2=O)cc(Cl)c1O,–,–,–,56,–,–
Cc1ccc(C2=CC(c3ccc(C)cc3)n3ncnc3N2)cc1 (configuration not stated),–,–,–,–,–,–
N#CC(C#N)=Cc1cnc(N2CCN(c3ccccc3)CC2)s1,–,–,–,–,–,–
COc1cc2[nH]c(=O)n(CCC(=O)N3CCN(c4cc(Cl)ccc4C)CC3)c(=O)c2cc1OC,–,–,100,–,–,–
OCc1ncc(-c2ccccc2)s1,–,–,–,–,–,–
CC(C)Cc1ccc(C(C)C(=O)Nc2ccccc2O)cc1 (configuration not stated),77,–,25,92,77,–
COc1ccccc1CNC(=O)CSCc1cnn(-c2ccccc2)c1-n1cccc1,–,–,–,–,–,–
Cc1occc1C(=O)NCCCCc1ccccc1,–,–,–,–,–,–
COC(=O)C1=C(N)c2c(F)cccc2C1(C#N)c1ccccc1 (configuration not stated),–,–,–,–,–,58
CCOc1c(Cl)cc(CNc2ccc(S(N)(=O)=O)cc2)cc1OC,–,–,–,–,–,–
O=C(COC(=O)/C=C/c1ccc(Cl)cc1Cl)NCc1ccco1,–,–,–,–,–,–
OC(c1ccccc1)C(NCCNCc1ccccc1)c1ccccc1 (configuration not stated),–,–,·,–,–,–
SMILES,CRFBP-R2 agonist,ANO1 activ,TMEM16A inh,TAAR1 antagonist,TAAR1 agonist,CRFR2-BP antag
CCOCCn1ccc2c(OCC(=O)Nc3ccccc3OC)cccc2c1=O,–,–,–,58,–,–
O=C(NCc1nc2ccccc2[nH]1)C1=C[C@H](c2csc3ccccc23)C[C@H](OCc2ccc(CO)cc2)O1,–,–,–,49,–,–
Cc1ccc(-n2cc(CN3CCC(CO)(Cc4cccc(C(F)(F)F)c4)CC3)cn2)cc1,–,–,–,–,44,–
COc1cccc(N2CC(C(=O)Nc3nnc(SCCN4CCOCC4)s3)CC2=O)c1 (configuration not stated),–,–,–,–,–,–
CC(=O)N1CCc2cc(S(=O)(=O)Nc3ccc(C)cc3)ccc21,–,–,–,–,–,–
CCn1c(=O)c(C(=O)NNC(=O)c2ccccc2Cl)c(O)c2ccccc21,–,–,–,–,54.3,–
NS(=O)(=O)c1ccc(NC(=O)c2ccc(S(=O)(=O)N3CCc4ccccc43)cc2)cc1,–,–,–,–,–,–
O=S(=O)(NCc1ccccc1)c1ccccc1NCCc1ccccc1,–,·,·,–,–,110
COc1ccc(NC(=O)c2cc3ccccc3oc2=O)c(OC)c1,–,–,–,–,–,–
Nc1ccc(N=Nc2ccccc2)cc1[N+](=O)[O-],–,–,·,–,–,63
O=C(Nc1ccc(/C=C/c2nc3ccccc3o2)cc1)c1c(F)cccc1F,–,–,–,53,–,–
Cc1cccn2c(=O)c(C=O)c(N3CCC4(CC3)OCCO4)nc12,–,–,–,–,–,–
COc1ccc(CCn2c(C(C)C)nc3c(c(=O)c4ccccc4n3C)c2=O)cc1,115,–,–,·,·,–
O=C(Nc1cc(C(=O)N2CCCC2)ccc1N1CCCC1)c1ccccc1F,–,–,–,–,–,–
Oc1ccc(-c2nc3ccccn3c2NCc2ccco2)cc1,–,–,–,52,–,–
O=C(NC(=O)c1ccccc1O)c1ccc(C(F)(F)F)cc1,54.6,–,–,–,–,52.0
CCOC(=O)C(CSCc1ccccc1)NC(=O)OC(C)(C)C (configuration not stated),–,–,–,–,–,–
CCOc1cc(-c2nc3ccccn3c2NCC2CCCO2)ccc1O (configuration not stated),–,–,–,57,–,–
CC(NC(=O)COC(=O)C1(C)CC1(Cl)Cl)c1ccccc1 (configuration not stated),–,–,·,–,–,54
Cc1c(C)c(C)c(C(=O)C2CCN(c3ccc([N+](=O)[O-])cn3)CC2)c(C)c1C,–,–,–,–,–,–
Cc1ccc(/C([O-])=C(/C(=S)NCCN2CCOCC2)[n+]2ccccc2)cc1[N+](=O)[O-],–,–,–,–,–,–
COc1cc(/C=C/CN2CCC(C(=O)NC(c3ccc(F)cc3)c3ccc4ccccc4n3)CC2)ccc1OC(C)=O (configuration not stated),·,·,·,–,49,·
Cc1ccc(C(=O)N/N=C/c2ccc(OC(=O)c3ccccc3Cl)cc2)cn1,–,–,–,–,–,–

# Screens as filed in PubChem BioAssay.
